ChEMBL document CHEMBL1155787, “Synthesis and biological evaluation of new disubstituted analogues of 6-methoxy-3-(3',4',5'-trimethoxybenzoyl)-1H-indole (BPR0L075), as potential antivascular agents” (Bioorg Med Chem, 2008)
The source made the active and inactive calls. No cut-off for these calls is given here.

How the values were obtained:
[1] = test system: B16; experiment: Cytotoxicity against mouse B16 cells assessed as cell viability after 48 hrs by MTT test; assay type: functional, cell-based; conditions: B16, 48 h
In short: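 Murine B16 melanoma cells grown in DMEM with 2 mM L-glutamine, 10% FBS and penicillin/streptomycin at 37 °C, 5% CO2. Cells plated at 5000/well. After 24 h, compound added in triplicate at final 0.25 ng/mL to 25 µg/mL in 10-fold dilutions (DMSO stock, 1% DMSO controls). IC50 from 3–7 independent triplicate experiments.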

[2] = test system: EA.hy 926; experiment: Induction of morphological changes in human EA.hy 926 cells assessed as rounding up after 2 hrs; assay type: functional
In short: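 EA.hy 926 cells (HUVEC–A549 fusion line) grown in DMEM with 2 mM glutamine, 10% FBS and penicillin/streptomycin at 37 °C, 5% CO2. Plated at 5000 cells/well and exposed in triplicate to 10-fold dilutions for 2 h. Solvent control was 1% DMSO. Wells photographed at the centre. Value is the lowest concentration at which rounding up was seen.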

[3] = species on record: Bos taurus; experiment: Ratio of IC50 of drug to IC50 of colchicine for calf brain tubulin polymerization
In short: (§1)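 Calf brain tubulin purified by three assembly–disassembly cycles, used at a final 2–3 mg/mL in pH 6.6 buffer (0.1 M MES, 0.5 mM MgCl2, 2 mM EGTA, 1 mM GTP). Assembly followed by turbidity at 400 nm at 37 °C.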

[4] = Inhibition of tubulin polymerization; in short: as §1

| SMILES | IC50 [1] | Activity [2] | Ratio IC50 [3] | IC50 [4] | Activity [3] |
| --- | --- | --- | --- | --- | --- |
| COc1cc2c(c(OC)c1OC)-c1ccc(OC)c(=O)cc1[C@@H](NC(C)=O)CC2 [COLCHICINE] | 0.031 µM | 0.003 µM | – | – | – |
| COc1ccc2c(C(=O)c3cc(OC)c(OC)c(OC)c3)c[nH]c2c1 | 0.013 µM | 0.007 µM | 0.4 | 2.8 µM | – |
| COc1cc2[nH]cc(C(=O)c3cc(OC)c(OC)c(OC)c3)c2cc1OS(C)(=O)=O | 13.7 µM | 14.35 µM | – | – | inactive |
| COc1cc(C(=O)c2c[nH]c3c(OS(C)(=O)=O)c(OC)ccc23)cc(OC)c1OC | 0.17 µM | 0.013 µM | 2.7 | – | – |
| COc1cc2c(C(=O)c3cc(OC)c(OC)c(OC)c3)cn(S(=O)(=O)c3ccccc3)c2cc1OS(C)(=O)=O | 3.14 µM | 1.3 µM | 18 | – | – |
| COc1cc2c(cc1OS(C)(=O)=O)c(C(=O)c1cc(OC)c(OC)c(OC)c1)cn2S(=O)(=O)c1ccccc1 | 3.29 µM | 10.86 µM | 15 | – | – |
| COc1cc2c(C(=O)c3cc(OC)c(OC)c(OC)c3)c[nH]c2cc1O | 5.07 µM | 8.74 µM | 12 | – | – |
| COc1ccc(/C=C\c2cc(OC)c(OC)c(OC)c2)cc1O [COMBRETASTATIN A4] | 0.003 µM | 0.008 µM | 0.7 | 2.2 µM | – |
| COc1cc2c(C(=O)c3cc(OC)c(OC)c(OC)c3)c[nH]c2cc1OS(C)(=O)=O | 32.4 µM | 28.71 µM | – | – | inactive |
